Measured values as given in ChEMBL document CHEMBL1799999, “N-benzoylated phenoxazines and phenothiazines: synthesis, antiproliferative activity, and inhibition of tubulin polymerization” (J Med Chem, 2011).

What was measured:
K562 = assay: Antiproliferative activity against human K562 cells after 48 hrs by hemocytometric analysis; format: functional, cell-based; settings: K562, 48 h
Method in brief: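 K562 cells in RPMI 1640 with 10% FBS at 37 °C/5% CO2, plated at 2 × 10^5 cells/mL. Compounds in DMSO/methanol 1:1, final vehicle 0.5%. Cells counted in a Neubauer hemocytometer after 48 h and expressed as % of untreated control. Triplicate wells, three experiments; IC50 by nonlinear regression.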

Tubulin = Tubulin (Sus scrofa, UniProt P02554+P02550); assay: Inhibition of pig tubulin polymerization determined after 45 mins at 37 degC by turbidimetric analysis; format: protein assay
Method in brief: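 Microtubule protein (80–90% tubulin with MAPs) from porcine brain, isolated by two cold/warm cycles. Buffer: 20 mM PIPES pH 6.8, 80 mM NaCl, 0.5 mM MgCl2, 1 mM EGTA, 1 mM DTT. Protein at 1.2 mg/mL (about 10 μM tubulin) with 0.6 mM GTP, 1% DMSO, 37 °C.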

SMILES	IC50 (K562) [µM]	IC50 (Tubulin) [µM]
COc1ccc(C(=O)N2c3ccccc3Sc3ccccc32)cc1O	0.21	1.4
COc1cc(C(=O)N2c3ccccc3S(=O)(=O)c3ccc(Cl)cc32)cc(OC)c1OC	4.2	> 10
O=C(c1ccc(Br)cc1)N1c2ccccc2Oc2ccc(Cl)cc21	> 25	
O=C(c1ccc(C(F)(F)F)cc1)N1c2ccccc2Oc2ccc(Cl)cc21	> 75	
COc1cc(C(=O)N2c3ccccc3Oc3ccc(Cl)cc32)cc(OC)c1O	4.63	0.68
COc1ccc(C(=O)N2c3ccccc3[S+]([O-])c3ccc(Cl)cc32)cc1 (stereo unspecified)	1.4	2.79
COc1ccc(CC(=O)N2c3ccccc3Oc3ccc(Cl)cc32)cc1	0.55	1.1
COc1ccc(C(=O)N2c3ccccc3Sc3ccc(SC)cc32)cc1	3.62	1.43
Clc1ccc2c(c1)Nc1ccccc1O2	> 30	> 10
COc1ccc(C(=O)N2c3ccccc3[S+]([O-])c3ccc(OC)cc32)cc1 (stereo unspecified)	1.65	23.31
O=C(c1ccc([N+](=O)[O-])cc1)N1c2ccccc2Oc2ccc(Cl)cc21	> 80	5.03
c1ccc2c(c1)Nc1ccccc1O2 [PHENOXAZINE]	> 30	> 10
COc1ccc(C(=O)N2c3ccccc3[S+]([O-])c3ccccc32)cc1	0.42	9.39
COc1cc(C(=O)N2c3ccccc3[S+]([O-])c3ccccc32)cc(OC)c1OC	8.03	> 10
O=C(c1ccccc1)N1c2ccccc2S(=O)(=O)c2ccc(Cl)cc21	> 30	
COc1ccc(C(=O)N2c3ccccc3Sc3ccccc32)cc1	0.33	2.23
COc1ccc(C(=O)N2c3ccccc3S(=O)(=O)c3ccccc32)cc1	0.28	2.53
COc1ccc(CC(=O)N2c3ccccc3Sc3ccc(Cl)cc32)cc1	8	
COc1ccc(C(=O)N2c3ccccc3Sc3ccc(Cl)cc32)cc1	0.84	0.87

SMILES	IC50 (K562) [µM]	IC50 (Tubulin) [µM]
O=C(c1ccccc1)N1c2ccccc2S(=O)(=O)c2ccccc21	> 30	
c1ccc2c(c1)Nc1ccccc1S2 [PHENOTHIAZINE]	> 100	
COc1cc(C(=O)N2c3ccccc3Sc3ccccc32)cc(OC)c1OC	1.86	4.96
COc1ccc(C(=O)N2c3ccccc3Oc3cccc(C#N)c32)cc1	0.12	0.96
COc1ccc(C(=O)N2c3ccccc3Oc3ccc(C#N)cc32)cc1	0.16	2.7
O=C(c1ccccc1)N1c2ccccc2Sc2ccccc21	> 30	
O=C(c1ccccc1)N1c2ccccc2Sc2ccc(Cl)cc21	> 30	
CN(C)c1ccc(C(=O)N2c3ccccc3Oc3ccc(Cl)cc32)cc1	1.21	0.88
O=C(c1ccccc1)N1c2ccccc2[S+]([O-])c2ccc(Cl)cc21 (stereo unspecified)	> 30	
COc1ccc(C(=O)N2c3ccccc3S(=O)(=O)c3ccc(OC)cc32)cc1	1.58	4.69
COc1ccc(C(=O)N2c3ccccc3Sc3ccccc32)cc1OCc1ccccc1	> 30	
COc1cc(C(=O)N2c3ccccc3Oc3ccc(Cl)cc32)cc(OC)c1OC	24	
O=C(c1ccccc1)N1c2ccccc2[S+]([O-])c2ccccc21	> 30	
COc1ccc(C(=O)N2c3ccccc3Sc3ccc(C(F)(F)F)cc32)cc1	4.6	> 10
CC(=O)N1c2ccccc2Oc2ccc(Cl)cc21	> 30	
N#Cc1ccc2c(c1)Oc1ccccc1N2C(=O)c1ccc(Cl)cc1	0.49	2.39
COc1ccc(C(=O)N2c3ccccc3[S+]([O-])c3ccccc32)cc1O	0.3	8.4
COc1ccc(C(=O)CN2c3ccccc3Oc3ccc(Cl)cc32)cc1	> 20	
Clc1ccc2c(c1)Nc1ccccc1S2	> 100	
